Screening results: PubChem BioAssay, The Scripps Research Institute Molecular Screening Center
The list is not random: actives were taken first. Their share in the collection is about 2.9%.
M1 PAM parental: M1 PAM counterscreen hit in parental CHO-K1 cells; ATP EC20, Fluo-8 calcium fluorescence; 0% at ATP EC20, 100% at ATP max; activation, % at 3 µM; 0.02% of 360,000 active;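 active = activation above the run cutoff, the mean activation of all test compounds plus 3 SD, cut at about 40% in these data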;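 note: peak over basal fluorescence ratio in a 140 s read after ATP addition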
OX1R antag-1: human HCRTR1 antagonism | O43613 | CHO/OX1R cells, Fluo-8 calcium fluorescence, orexin A | inhibition, % at 5 µM | 0.43% of 330,000 active | AID 434989;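 active = inhibition above its plate's threshold, mean inhibition of all tested compounds on the plate plus 3 SD, cut at about 37% in these data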;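 note: 0% = orexin A challenge wells and 100% = SB-334867-A antagonist wells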
Target sequence (O43613 whole entry, looked up): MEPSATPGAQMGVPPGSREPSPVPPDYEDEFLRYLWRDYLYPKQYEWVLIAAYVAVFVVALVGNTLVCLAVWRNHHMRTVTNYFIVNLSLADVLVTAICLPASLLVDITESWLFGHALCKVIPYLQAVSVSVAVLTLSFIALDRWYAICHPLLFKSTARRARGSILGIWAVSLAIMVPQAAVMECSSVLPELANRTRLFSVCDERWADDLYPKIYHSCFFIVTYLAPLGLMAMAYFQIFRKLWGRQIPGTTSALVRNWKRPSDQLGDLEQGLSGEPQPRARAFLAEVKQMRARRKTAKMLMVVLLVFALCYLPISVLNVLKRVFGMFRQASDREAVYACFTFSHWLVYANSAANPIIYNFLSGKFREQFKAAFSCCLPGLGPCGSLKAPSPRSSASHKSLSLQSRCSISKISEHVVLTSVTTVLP
CHO-K1 Ca antag: counter-screen for M1 antagonists: effect in parental CHO-K1 cells | ATP-induced calcium, Fluo-8 fluorescence | inhibition, % at 3 µM | 0.6% of 360,000 active | AID 602250;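 active = inhibition above a per-plate cutoff, the plate's mean sample inhibition plus 3 SD, cut at about 24% in these data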;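 note: 0% = DMSO plus EC80 ATP and 100% = DMSO alone without ATP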
CHO parental Ca: counter-screen: ATP calcium response change in parental CHO cells; parental CHO-K1, ATP-induced calcium, Fluo-8 fluorescence; inhibition, % at 5.6 µM; 0.63% of 330,000 active; AID 463079;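 active = inhibition above that plate's mean sample inhibition plus 3 SD, cut at about 26% in these data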;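 note: 0% = ATP-challenged DMSO wells and 100% = DMSO wells without ATP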
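Material: Parental CHO cells | Reagent: ATP | Compound dosing: Single nominal dose of 5.6 µM per compound | Detection: Intracellular calcium via Fluo-8 no-wash fluorescent dye | Read-out: % inhibition of ATP-induced calcium mobilization | Benchmarks: Low control ATP plus DMSO, high control DMSO only | Replicates: Singlicate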
CHO-K1 Ca ag: counter-screen for M1 agonists: effect in parental CHO-K1 cells; Fluo-8 calcium fluorescence; scaled to maximal ATP response, vehicle zero; AID 602248; activation, % at 3 µM; 0.48% of 360,000 active; in the data active = activation above about 15%;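 note: untransfected CHO-K1 host cells lacking M1 receptor as counterscreen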
OX1R antag-2: OX1R (human) antagonism; O43613; OX1R-expressing cells, FRET antagonist read-out; inhibition, % at 6.6 µM; 1.8% of 330,000 active; in the data active = inhibition mostly above about 38%, no sharp cut-off; inactive = mostly below about 40%;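 note: 0% = agonist challenge alone and 100% = reference antagonist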
* = called active by the depositor; . = not tested or not shown.

SMILES	M1 PAM parental	OX1R antag-1	CHO-K1 Ca antag	CHO parental Ca	CHO-K1 Ca ag	OX1R antag-2
Cn1c(CC(=O)Nc2ccc(Cl)cc2)nnc1SCC(=O)N1CCOCC1	9.6	-22.8	-9.8	-3.6	2.5	11.4
F[B-](F)(F)COCc1ccccc1Br	16.6	.	-8.7	.	0.3	.
O=c1[nH]c2ccc(S(=O)(=O)N3CCC(Cc4ccccc4)CC3)cc2o1	-6.9	23.5	23.9*	17.9	0.8	23.7
O=C(COC(=O)c1ccc([N+](=O)[O-])s1)NNC(=O)c1ccccc1	-19.6	4.8	-5.1	2.9	0.2	56.7*
CN(C)S(=O)(=O)c1ccc(NC(=O)N2CCN(c3cccc(C(F)(F)F)c3)CC2)cc1	-3.6	48.0*	7.0	38.5*	7.1	33.8
CCN1CCN(c2c(Cl)cccc2NC(=O)c2ccc([N+](=O)[O-])o2)CC1	21.5	-14.1	-12.9	-15.0	0.8	55.9*
Cc1cccc(N2CCN(S(=O)(=O)c3ccc(-c4ccc(=O)[nH]n4)o3)CC2)c1C	0.8	-3.6	-13.0	-13.0	5.2	28.9
N#Cc1cc(C(=O)c2cc(F)ccc2O)cn(-c2nccs2)c1=O	-8.8	28.0	21.2	36.9*	54.9*	-0.5
O=C(CCC(=O)OCC(=O)c1cccc([N+](=O)[O-])c1)Nc1cccc(Cl)c1Cl	-12.5	-18.6	-22.9	-7.5	0.2	31.9
CCOC(=O)/C(C#N)=C/c1c[nH]c2ccccc12	-3.4	-5.2	6.6	-4.3	0.1	51.2*
CC(C)OC(=O)N(C)C[C@@H]1OCc2cnnn2CCCC(=O)N([C@H](C)CO)C[C@H]1C	15.4	.	-9.1	.	0.3	.
O=C(NC1CCCCC1)C1CCCN1S(=O)(=O)c1cccc2nsnc12 (stereo unspecified)	-4.5	-2.7	-12.9	-0.5	0.4	60.5*
CC(C)(C)c1ccc(C(=O)CCC(=O)OCC(=O)NCCc2ccc(S(N)(=O)=O)cc2)cc1	-11.3	35.1	12.6	24.3	20.3*	6.7
Cn1cc(C(=O)N/N=C/c2c(O)ccc3ccccc23)ccc1=O	8.5	-12.1	-10.2	-11.5	0.7	38.5*
CCc1ccc(-c2nc(SCC(=O)c3c(N)n(C4CC4)c(=O)[nH]c3=O)n[nH]2)cc1	-13.2	0.0	-12.5	-17.5	-0.2	4.9
CC(C)Cn1nc(C(=O)OCC(=O)NCC(F)(F)F)c2ccccc2c1=O	4.3	-25.0	-12.4	-10.1	-0.2	33.0
CCc1ccc(NC(=O)C2C3CCC(O3)C2C(=O)O)cc1 (stereo unspecified)	7.9	-9.2	-3.6	3.1	0.4	14.8
CC[C@H](C)[C@H]1CNC(=S)N1CC1CCN(CCC(C)(C)C)CC1	1.9	.	-11.4	.	0.3	.
COc1cccc(C(=O)Nc2ccc3nc(N4CCN(c5ncccn5)CC4)cc(C)c3c2)c1OC	.	0.6	.	-2.7	.	58.6*
COc1cc(N2CCCC2)c(OC)cc1/C=C(/C#N)c1cccc(F)c1	6.5	45.7*	-27.5	50.6*	2.8	15.0
O=C(NCC1CCCN1S(=O)(=O)c1cccs1)c1cccc([N+](=O)[O-])c1 (stereo unspecified)	4.5	-8.7	-4.9	-11.1	0.6	55.2*
Cc1cc2c(cc1S(=O)(=O)N(C)Cc1ccccc1)n(C)c(=O)c(=O)n2C	10.1	10.2	-1.7	-6.8	0.0	14.0
Cc1cc(C)n2cc(CSc3nc4cc(Cl)ccc4o3)nc2n1	2.5	-28.8	14.2	-20.2	-0.6	37.1
COc1cc(CN2CC(=O)N(c3cccc(Cl)c3C)C2=S)cc(OC)c1OC	3.4	13.3	5.8	-6.6	22.8*	27.5
COc1ccccc1/C=C/C=N/n1c(-c2ccc(Cl)cc2)n[nH]c1=S	-16.4	-20.2	53.4*	-30.3	-1.3	25.7
SMILES	M1 PAM parental	OX1R antag-1	CHO-K1 Ca antag	CHO parental Ca	CHO-K1 Ca ag	OX1R antag-2
CC(=O)Nc1cc(-c2ccc(C(=O)N3CCOCC3)cc2)cn2c(-c3cccc(C(F)(F)F)c3)cnc12	11.2	.	-8.1	.	0.2	.
CCC(C)NC(=O)COC(=O)c1cccnc1Nc1ccccc1F (stereo unspecified)	23.7	-5.6	-2.0	-15.7	0.9	61.5*
Cc1cccc(N(CC(O)CN2CCCC2)S(=O)(=O)c2ccccc2)c1 (stereo unspecified)	-8.8	-15.8	-17.4	-8.9	0.3	6.2
Cc1ccc(CNC(=O)C2CCC(=O)N(CCc3cccc(F)c3)C2)cc1 (stereo unspecified)	1.8	-25.4	1.0	-19.2	1.0	11.0
COCCNC(=O)C1Cc2c(ccc3ccccc23)O1 (stereo unspecified)	18.6	-7.7	-11.3	-6.6	2.0	8.7
CCC(CC)C(=O)Nc1ccc(Sc2ccc([N+](=O)[O-])cc2)cc1	-12.3	59.6*	-8.4	24.7	9.8	41.1*
CCN1CCN(C(=O)C2CCCN(S(=O)(=O)c3cccc4nsnc34)C2)CC1 (stereo unspecified)	8.0	-15.7	-10.4	-12.6	0.0	51.6*
O=C(NC(Cc1ccc2c(c1)OCO2)C(=O)NC(Cc1ccccc1)C(=O)O)c1ccccc1 (stereo unspecified)	-5.9	-4.1	24.7*	3.5	-0.2	2.4
C[C@@H]1CN([C@H](C)CO)C(=O)CCCn2cc(nn2)CO[C@H]1CN(C)C(=O)Nc1ccc(C(C)(C)C)cc1	20.7	.	6.4	.	0.8	.
COc1ccccc1N1CCN(Cc2cn[nH]c2-c2ccc(F)cc2)CC1	26.5	-44.6	-32.5	-40.7	18.8*	11.8
COCCCn1[nH]c2c3c(ccc2c1=O)C(=O)c1ccccc1C3=O	18.0	-10.1	-4.5	-12.8	0.4	74.8*
O=c1c2ccccc2nc2ccccn12	17.2	-20.9	-14.9	-12.3	0.4	34.8
CNC(=S)NNC(=O)c1cc(C(C)(C)C)nn1Cc1ccc(F)cc1	-8.0	-13.7	-3.3	-2.2	1.3	6.6
CCCCNc1c(CC(C)C)nc2nc(C)cc(C)n12	-9.4	.	25.2*	.	-0.8	.
S=C(NCCc1ccncc1)Nc1cccc2ccccc12	-17.9	-2.1	26.6*	-3.1	-0.1	11.0
c1ccc(Nc2cccc3ccccc23)cc1	24.7	-21.1	-8.6	-12.2	-0.2	7.7
O=c1cc(CN2CCc3ccccc3C2)nc2sccn12	23.3	-18.5	-11.2	-2.2	-0.1	13.9
CC(=O)N(C1=C(N)C(=O)c2ccccc2C1=O)C(C)C	10.3	-6.3	-15.1	-2.8	0.1	47.9*
N#CCC(=O)N1CCN(Cc2ccc3c(c2)OCO3)CC1	2.4	-16.9	4.2	-12.4	0.3	5.6
Cc1cc(O)c(-c2cc(C(=O)NCCc3ccc(S(N)(=O)=O)cc3)[nH]n2)cc1C	9.1	-17.2	-1.1	-5.8	0.3	7.1
O=C(NNc1ccc([N+](=O)[O-])cc1)c1ccco1	4.8	-6.8	-13.5	1.7	1.3	13.9
Cc1ccc(Nc2cc(Cl)nc(N)n2)c([N+](=O)[O-])c1	12.8	.	-15.1	.	-0.6	.
